Data on 9 compounds can be found in ChEMBL document CHEMBL3603777, “Carbon nanotubes supported tyrosinase in the synthesis of lipophilic hydroxytyrosol and dihydrocaffeoyl catechols with antiviral activity against DNA and RNA viruses” (Bioorg Med Chem, 2015).

The subject of data set [1] is Human poliovirus 1 strain Sabin. Description: Antiviral activity against Poliovirus type 1 Sabin VR-1562 infected in African green monkey Vero cells assessed as inhibition of virus-induced plaque formation/cytopathogenicity. The note with it: Enterovirus C, VR-1562, Vero; read-out: ID50 (the source's name). The format is functional. Put shortly:
(§1)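 Cell monolayers infected at MOI 0.1 and treated with compound at 25 to 200 μg/mL. Compounds dissolved in DMSO, diluted in maintenance medium (DMEM, 2% heat-inactivated FCS), final DMSO at most 0.01%. Acyclovir is the reference. ID50 is the concentration giving 50% reduction of plaque formation or virus-induced cytopathogenicity, from dose–response curves by linear regression. Values are the mean of three separate assays.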
A general note: Cytopathic effects are the visible damage that an infection or toxin causes in cultured cells.

In a further data set the test system is Coxsackievirus B3. The data set is described as follows: Antiviral activity against Coxsackie type B3 virus VR-1034 infected in African green monkey Vero cells assessed as inhibition of virus-induced plaque formation/cytopathogenicity. The format is functional. The note with it: Enterovirus B, VR-1034, Vero; read-out: ID50 (the source's name). In outline: as §1

The subject of another data set is Echovirus E9. The data set is described as follows: Antiviral activity against Human echovirus type 9 VR-1050 infected in African green monkey Vero cells assessed as inhibition of virus-induced plaque formation/cytopathogenicity. The format is functional. Particulars: Enterovirus B, VR-1050, Vero; read-out: ID50 (the source's name). In outline: as §1
Data set [2] deals with Human alphaherpesvirus 1. Description: Antiviral activity against Herpes simplex type 1 VR-260 infected in African green monkey Vero cells assessed as inhibition of virus-induced plaque formation/cytopathogenicity. Particulars: Human alphaherpesvirus 1, VR-260, Vero; read-out: ID50 (the source's name). The format is functional. Put shortly:
as §1

The next data set relates to Human adenovirus 2. Description: Antiviral activity against Adenovirus type 2 VR-1080 infected in human Hep2 cells assessed as inhibition of virus-induced plaque formation/cytopathogenicity. The format is functional. The note with it: Human mastadenovirus C, VR-1080, HEp-2; read-out: ID50 (the source's name). In outline:
as §1

Another data set relates to Human adenovirus 5. Description: Antiviral activity against Adenovirus type 5 VR-1523 infected in human Hep2 cells assessed as inhibition of virus-induced plaque formation/cytopathogenicity. The format is functional. Particulars: Human mastadenovirus C, VR-1523, HEp-2; read-out: ID50 (the source's name). Put shortly:
as §1

A short description of data set [3]: Cytotoxicity against African green monkey Vero cells after 24 hrs by MTT assay. The format is cell-based. The note with it: chlorocebus sabaeus. A general note: Tetrazolium dyes change colour on reduction, which living cells bring about.
Data set [4] is described as follows: Cytotoxicity against human Hep2 cells after 24 hrs by MTT assay. The format is cell-based, HEp-2.
A further data set concerns Human alphaherpesvirus 2. The data set is described as follows: Antiviral activity against Herpes simplex type 2 VR-734 infected in African green monkey Vero cells assessed as inhibition of virus-induced plaque formation/cytopathogenicity. The format is functional. Particulars: Human alphaherpesvirus 2, VR-734, Vero; read-out: ID50 (the source's name). Put shortly:
as §1

Another data set relates to Cytomegalovirus. Description: Antiviral activity against Cytomegalovirus VR-538 infected in human HFF1 cells assessed as inhibition of virus-induced plaque formation/cytopathogenicity. The format is functional. The note with it: Human betaherpesvirus 5, VR-538, HFF-1; read-out: ID50 (the source's name). Put shortly:
as §1

Data set [5] can be described thus: Cytotoxicity against human HFF1 cells after 24 hrs by MTT assay. The format is cell-based, HFF-1.
Data set [6] relates to Human alphaherpesvirus 1. Description: Antiviral activity against Herpes simplex type 1 VR-260 infected in African green monkey Vero cells assessed as inhibition of virus replication at 5 times ID50 treated 1 hr after virus adsorption period measured after 12 hrs by plaque assay. The format is functional, organism-based. In outline:
(§2)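 Confluent Vero monolayers infected with HSV-1 at MOI 0.1, 2 h adsorption at 4 °C for synchronous replication. Inoculum then removed and fresh medium with or without compound added at various times after adsorption. Incubation at 37 °C for 12 h, cultures frozen, virus yield titrated by plaque assay. Mean ± SEM of three separate assays.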

Data set [7] has as its system Human alphaherpesvirus 1. The data set is described as follows: Antiviral activity against Herpes simplex type 1 VR-260 infected in African green monkey Vero cells assessed as inhibition of virus replication at 5 times ID50 treated 2 hrs after virus adsorption period measured after 12 hrs by plaque assay. The format is functional, organism-based. In outline:
as §2

Data set [8] relates to Human alphaherpesvirus 1. The data set is described as follows: Antiviral activity against Herpes simplex type 1 VR-260 infected in African green monkey Vero cells assessed as reduction of virus yield at 5 times ID50 treated 2 hrs after virus adsorption period measured after 12 hrs by plaque assay. The format is functional, organism-based. Put shortly: as §2
Data set [9] relates to Human alphaherpesvirus 1. Description: Inhibition of Herpes simplex type 1 VR-260 adsorption in African green monkey Vero cells assessed as cell-associated viral activity at 5 times ID50 after 120 mins by plaque assay. The format is functional, organism-based. In outline:
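Infective center assay. HSV-1 (10⁶ PFU/mL) preincubated 60 min at 37 °C with compound, chilled to 4 °C, then added to a Vero suspension (10⁶ cells/mL) precooled ≥1 h at 4 °C. Adsorption for 120 min at 4 °C. Cells washed three times with cold DMEM, serially diluted and plaque assayed for cell-associated virus.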

Data set [10] deals with Human alphaherpesvirus 1. The data set is described as follows: Antiviral activity against Herpes simplex type 1 VR-260 infected in African green monkey Vero cells assessed as virucidal activity at 5 times ID50 after 1 hr by plaque assay. The format is functional, organism-based. In outline: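 HSV-1 suspension (10⁶ PFU/mL) mixed 1:1 by volume with DMEM containing compound at 5× ID50, held 1 h at 37 °C. Residual infectivity measured by plaque assay on Vero cells after diluting below the inhibitory concentration.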

Data set [11] deals with Human alphaherpesvirus 1. The data set is described as follows: Antiviral activity against Herpes simplex type 1 VR-260 infected in African green monkey Vero cells assessed as protection of host cells from viral infection […] by plaque assay. The format is functional, organism-based.

≈ marks a conversion by molar mass, not a printed value. Calls of active or inactive are those of the source. The rule behind the calls is not given here.

The term CC50 denotes the concentration that lowers cell viability or growth by half. Consider `CCCOC(=O)CCc1ccc(O)c(O)c1`, for which the IC50 (in data set [1]; in the data set with Coxsackievirus B3; in the data set on Echovirus E9; with Human alphaherpesvirus 1 [2]; in the data set with Human adenovirus 2; in the data set on Human adenovirus 5) was greater than 200 µg/mL in each case. Besides, the cytotoxic concentration (CC50) at 24 h in data set [3] and in data set [4] was greater than 200 µg/mL in each case.
With `CCCC(=O)OCCc1ccc(O)c(O)c1` [HYDROXYTYROSOL BUTANOATE], the IC50 was greater than 100 µg/mL in data set [1]; greater than 100 µg/mL with Coxsackievirus B3; greater than 100 µg/mL in the data set with Echovirus E9; greater than 100 µg/mL in the data set on Human alphaherpesvirus 1 [2]; 100 µg/mL (≈ 446 µM) in the data set on Human alphaherpesvirus 2; greater than 100 µg/mL in the data set on Human adenovirus 2. Moreover, the IC50 with Human adenovirus 5 and in the data set with Cytomegalovirus was greater than 100 µg/mL each time. Further, the CC50 at 24 h in data set [3], in data set [4] and in data set [5] was 100 µg/mL (≈ 446 µM) in each case.
For the compound `CCCCC(=O)OCCc1ccc(O)c(O)c1`, the IC50 is greater than 25 µg/mL in [1]; greater than 25 µg/mL with Coxsackievirus B3; greater than 25 µg/mL in the data set with Echovirus E9; 25 µg/mL (≈ 105 µM) with Human alphaherpesvirus 1 [2]; greater than 25 µg/mL in the data set on Human adenovirus 2; greater than 25 µg/mL in the data set with Human adenovirus 5. Besides, the IC50 in the data set with Cytomegalovirus was greater than 25 µg/mL. In addition, the CC50 at 24 h in data set [3], in data set [4] and in data set [5] was 25 µg/mL (≈ 105 µM) in each case.
Consider `O=C(O)CCc1ccc(O)c(O)c1` [DIHYDROCAFFEIC ACID], for which the IC50 (in data set [1]; in the data set with Coxsackievirus B3; with Echovirus E9; in the data set on Human alphaherpesvirus 1 [2]; in the data set with Human adenovirus 2; in the data set on Human adenovirus 5) was greater than 200 µg/mL throughout. Besides, the IC50 in the data set with Cytomegalovirus is greater than 200 µg/mL. Further, the CC50 at 24 h in data set [3], in data set [4] and in data set [5] was greater than 200 µg/mL throughout.
For `CCOC(=O)CCc1ccc(O)c(O)c1`, the IC50 in data set [1] was greater than 75 µg/mL; with Coxsackievirus B3, 20 µg/mL (≈ 95.1 µM); in the data set on Echovirus E9, greater than 75 µg/mL; in the data set with Human alphaherpesvirus 1 [2] it was 15 µg/mL (≈ 71.4 µM); with Human alphaherpesvirus 2, 60 µg/mL (≈ 285 µM); in the data set with Human adenovirus 2, greater than 40 µg/mL. Besides, the IC50 in the data set on Human adenovirus 5 was greater than 40 µg/mL; with Cytomegalovirus it was 40 µg/mL (≈ 190 µM). Moreover, the CC50 at 24 h was 75 µg/mL (≈ 357 µM) in data set [3], 40 µg/mL (≈ 190 µM) in [4] and 40 µg/mL (≈ 190 µM) in [5]. Moreover, the result in the data set on Human alphaherpesvirus 1 [6] and with Human alphaherpesvirus 1 [8] was Active. Also, the result with Human alphaherpesvirus 1 [7], in the data set on Human alphaherpesvirus 1 [10] and with Human alphaherpesvirus 1 [11] was inactive. Besides, in the data set with Human alphaherpesvirus 1 [9], the inhibition result is “inactive”.
With `CCC(=O)OCCc1ccc(O)c(O)c1`, the IC50 is greater than 40 µg/mL in data set [1]; greater than 40 µg/mL in the data set on Coxsackievirus B3; greater than 40 µg/mL in the data set on Echovirus E9; 20 µg/mL (≈ 95.1 µM) in the data set on Human alphaherpesvirus 1 [2]; 40 µg/mL (≈ 190 µM) in the data set with Human alphaherpesvirus 2; greater than 40 µg/mL in the data set on Human adenovirus 2. In addition, the IC50 in the data set with Human adenovirus 5 and in the data set with Cytomegalovirus was greater than 40 µg/mL in each case. Further, the 50% cytotoxic concentration (CC50) at 24 h in data set [3], in data set [4] and in data set [5] was 40 µg/mL (≈ 190 µM) each time.
As to `CCCCOC(=O)CCc1ccc(O)c(O)c1`, the IC50 was greater than 200 µg/mL in data set [1]; 100 µg/mL (≈ 420 µM) in the data set on Coxsackievirus B3; greater than 200 µg/mL in the data set on Echovirus E9; greater than 200 µg/mL with Human alphaherpesvirus 1 [2]; greater than 200 µg/mL with Human alphaherpesvirus 2; greater than 200 µg/mL in the data set with Human adenovirus 2. Besides, the values for the IC50 with Human adenovirus 5 and in the data set with Cytomegalovirus were greater than 200 µg/mL and 25 µg/mL (≈ 105 µM), respectively. In addition, the cytotoxic concentration (CC50) at 24 h in [3] is 200 µg/mL (≈ 839 µM); in data set [4] it was 200 µg/mL (≈ 839 µM); in data set [5], 100 µg/mL (≈ 420 µM).
With `CC(=O)OCCc1ccc(O)c(O)c1`, the IC50 in data set [1] is greater than 100 µg/mL; in the data set on Coxsackievirus B3, 50 µg/mL (≈ 255 µM); with Echovirus E9 it was greater than 100 µg/mL; in the data set with Human alphaherpesvirus 1 [2], 20 µg/mL (≈ 102 µM); with Human alphaherpesvirus 2 it was 40 µg/mL (≈ 204 µM); in the data set on Human adenovirus 2, greater than 50 µg/mL. In addition, the IC50 in the data set with Human adenovirus 5 and in the data set on Cytomegalovirus was greater than 50 µg/mL throughout. Further, the values for the CC50 at 24 h in data set [3], in data set [4] and in data set [5] were 100 µg/mL (≈ 510 µM), 50 µg/mL (≈ 255 µM) and 50 µg/mL (≈ 255 µM), respectively.
Turning to `COC(=O)CCc1ccc(O)c(O)c1`, the IC50 (in data set [1]; in the data set on Coxsackievirus B3; in the data set on Echovirus E9; in the data set with Human alphaherpesvirus 1 [2]; with Human alphaherpesvirus 2; in the data set on Human adenovirus 2) was greater than 100 µg/mL each time. In addition, the IC50 with Human adenovirus 5 is greater than 100 µg/mL; with Cytomegalovirus it was 100 µg/mL (≈ 510 µM). In addition, the 50% cytotoxic concentration (CC50) at 24 h in [3], in data set [4] and in data set [5] was 100 µg/mL (≈ 510 µM) throughout.
